Results from PMC3929235 (Bioorganic & medicinal chemistry letters, 2013).

Columns and labels:
human α4β2α5 AChRs = human α4β2α5 AChRs (Homo sapiens, UniProt P17787+P30532+P43681); test: FLEXstation membrane potential assay, PAM of nicotine response at α4β2α5; assay type: cell-based; conditions: for activation at 1 µM: read-out: PAM(Y or N)
human α4β2 AChRs = human α4β2 AChRs (Homo sapiens, UniProt P17787+P43681); test: FLEXstation membrane potential assay at α4β2; assay type: cell-based
Outline: (§1)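 HEK tsA201 cells stably expressing the human receptor, kept in high-glucose DMEM with 10% FBS at 37 °C. Seeded on poly-D-lysine wells (150,000/well α4β2, α3β2; 200,000/well α3β2α5), then held at 29 °C for 20 h to raise expression. Membrane-potential dye fluorometry. Test compound serial dilutions added 15 min before nicotine. Response enhancement over nicotine alone, 3–4 wells per point, Hill fit; efficacy relative to reference PAM.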

human α3β2α5 AChRs = human α3β2α5 AChRs (Homo sapiens, UniProt P17787+P30532+P32297); test: Counter-screen against α3β2α5 nAChR; assay type: cell-based
human α3β2α5 AChRs, sequence (P32297 32-505): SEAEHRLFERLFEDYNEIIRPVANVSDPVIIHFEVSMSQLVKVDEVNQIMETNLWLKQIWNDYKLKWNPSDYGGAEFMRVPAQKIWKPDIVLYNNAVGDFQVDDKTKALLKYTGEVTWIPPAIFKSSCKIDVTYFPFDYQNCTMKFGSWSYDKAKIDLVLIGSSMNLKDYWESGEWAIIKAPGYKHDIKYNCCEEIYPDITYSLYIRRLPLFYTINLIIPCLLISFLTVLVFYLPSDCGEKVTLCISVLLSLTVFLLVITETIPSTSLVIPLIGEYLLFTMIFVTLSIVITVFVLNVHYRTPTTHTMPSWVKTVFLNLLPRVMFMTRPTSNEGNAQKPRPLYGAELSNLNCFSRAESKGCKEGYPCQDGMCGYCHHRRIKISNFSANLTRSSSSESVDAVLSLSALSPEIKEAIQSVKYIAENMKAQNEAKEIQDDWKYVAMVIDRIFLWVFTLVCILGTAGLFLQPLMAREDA
human α3β2α5 AChRs, sequence (P17787 26-502): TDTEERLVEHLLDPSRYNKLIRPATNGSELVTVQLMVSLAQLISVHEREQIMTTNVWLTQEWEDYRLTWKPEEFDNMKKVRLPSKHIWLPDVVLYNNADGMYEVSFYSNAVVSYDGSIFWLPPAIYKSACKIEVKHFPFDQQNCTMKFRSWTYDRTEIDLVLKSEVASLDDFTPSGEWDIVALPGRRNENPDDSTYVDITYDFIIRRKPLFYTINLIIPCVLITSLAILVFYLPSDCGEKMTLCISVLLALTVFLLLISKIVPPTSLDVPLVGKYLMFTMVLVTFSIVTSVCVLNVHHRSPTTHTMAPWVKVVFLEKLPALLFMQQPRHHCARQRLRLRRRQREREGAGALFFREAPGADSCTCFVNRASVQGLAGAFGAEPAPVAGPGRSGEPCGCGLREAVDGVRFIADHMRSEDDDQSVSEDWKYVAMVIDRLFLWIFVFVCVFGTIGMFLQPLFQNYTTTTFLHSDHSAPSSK
human α3β2α5 AChRs, sequence (P30532 23-468): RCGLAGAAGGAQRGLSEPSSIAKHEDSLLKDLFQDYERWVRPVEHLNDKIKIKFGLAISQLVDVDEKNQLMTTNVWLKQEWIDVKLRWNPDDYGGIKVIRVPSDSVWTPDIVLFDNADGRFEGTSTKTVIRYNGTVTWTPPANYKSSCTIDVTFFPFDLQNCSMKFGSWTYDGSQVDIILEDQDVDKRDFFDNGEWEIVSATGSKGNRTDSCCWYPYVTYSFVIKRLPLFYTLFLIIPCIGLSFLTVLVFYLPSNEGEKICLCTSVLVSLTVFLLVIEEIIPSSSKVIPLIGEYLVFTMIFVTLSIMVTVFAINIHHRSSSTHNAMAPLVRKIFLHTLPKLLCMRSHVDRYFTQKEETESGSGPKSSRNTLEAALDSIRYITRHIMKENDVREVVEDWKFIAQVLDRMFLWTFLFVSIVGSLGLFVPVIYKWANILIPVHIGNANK
Outline: as §1

human α3β2 AChRs = human α3β2 AChRs (Homo sapiens, UniProt P17787+P32297); test: Counter-screen against α3β2 nAChR; assay type: cell-based
human α3β2 AChRs, sequence (P32297 32-505): as the sequence (P32297 32-505) above
human α3β2 AChRs, sequence (P17787 26-502): as the sequence (P17787 26-502) above
Outline: as §1

human α3β4 AChRs = human α3β4 AChRs (Homo sapiens, UniProt P30926+P32297); test: Counter-screen against α3β4 nAChR; assay type: cell-based
human α3β4 AChRs, sequence (P32297 32-505): as the sequence (P32297 32-505) above
human α3β4 AChRs, sequence (P30926 22-498): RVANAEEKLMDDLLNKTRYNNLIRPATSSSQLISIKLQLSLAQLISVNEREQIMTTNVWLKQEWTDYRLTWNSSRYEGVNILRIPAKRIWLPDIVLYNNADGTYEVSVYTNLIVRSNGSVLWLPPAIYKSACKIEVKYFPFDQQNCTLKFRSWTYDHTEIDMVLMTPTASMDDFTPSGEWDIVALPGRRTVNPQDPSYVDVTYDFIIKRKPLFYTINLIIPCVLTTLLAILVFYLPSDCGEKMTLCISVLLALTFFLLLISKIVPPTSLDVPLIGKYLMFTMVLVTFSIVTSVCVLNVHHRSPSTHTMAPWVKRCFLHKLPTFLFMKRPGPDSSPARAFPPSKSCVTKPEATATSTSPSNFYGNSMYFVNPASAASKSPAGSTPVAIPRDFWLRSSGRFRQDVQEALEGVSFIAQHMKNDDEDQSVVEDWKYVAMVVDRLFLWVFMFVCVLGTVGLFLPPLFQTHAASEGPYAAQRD
Outline: (§2)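 Membrane-potential fluorometry on HEK tsA201 cells stably expressing human receptor, cultured in high-glucose DMEM with 10% FBS, 37 °C, 5% CO2. Poly-D-lysine-coated wells seeded at 150,000 (α3β4) or 200,000 (α3β4α5) cells. Serial dilutions of test compound applied 15 min before nicotine, injected during recording. Points averaged from 3–4 wells; Hill equation fitted to enhancement relative to nicotine-evoked signal.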

human α3β4α5 AChRs = human α3β4α5 AChRs (Homo sapiens, UniProt P30532+P30926+P32297); test: Counter-screen against α3β4α5 nAChR; assay type: cell-based
human α3β4α5 AChRs, sequence (P32297 32-505): as the sequence (P32297 32-505) above
human α3β4α5 AChRs, sequence (P30926 22-498): as the sequence (P30926 22-498) above
human α3β4α5 AChRs, sequence (P30532 23-468): as the sequence (P30532 23-468) above
Outline: as §2

Pharmacokinetics in mice = assay type: in vivo

human α4β2α5 AChRs, sequence (P43681 29-627 limits assumed): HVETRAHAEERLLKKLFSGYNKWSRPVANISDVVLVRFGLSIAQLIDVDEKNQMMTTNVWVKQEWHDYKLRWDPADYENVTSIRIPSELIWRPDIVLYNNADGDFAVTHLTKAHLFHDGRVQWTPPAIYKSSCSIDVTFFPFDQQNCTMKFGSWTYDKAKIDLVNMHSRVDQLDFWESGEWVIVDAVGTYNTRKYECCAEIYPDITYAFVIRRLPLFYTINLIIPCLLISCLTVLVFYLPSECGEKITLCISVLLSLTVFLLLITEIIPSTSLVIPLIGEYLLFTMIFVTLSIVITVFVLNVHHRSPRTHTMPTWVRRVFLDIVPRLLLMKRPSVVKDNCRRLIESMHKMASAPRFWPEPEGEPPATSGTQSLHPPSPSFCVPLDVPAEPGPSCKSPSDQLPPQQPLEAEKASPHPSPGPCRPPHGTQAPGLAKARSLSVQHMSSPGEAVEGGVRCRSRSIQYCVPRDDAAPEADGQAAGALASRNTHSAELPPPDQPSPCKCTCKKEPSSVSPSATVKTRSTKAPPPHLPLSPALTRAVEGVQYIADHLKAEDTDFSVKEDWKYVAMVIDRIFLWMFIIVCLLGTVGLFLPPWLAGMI
human α4β2α5 AChRs, sequence (P17787 26-502): as the sequence (P17787 26-502) above
human α4β2α5 AChRs, sequence (P30532 23-468): as the sequence (P30532 23-468) above
human α4β2 AChRs, sequence (P43681 29-627 limits assumed): as the sequence (P43681 29-627 limits assumed) above
human α4β2 AChRs, sequence (P17787 26-502): as the sequence (P17787 26-502) above

SMILES	activation at 1 µM (human α4β2α5 AChRs) [%]	further results
N#Cc1cccc(-c2nc(-c3cccnc3)no2)c1 [Compound 1a, 3-(3-(pyridin-3-yl)-1,2,4-oxadiazol-5-yl)benzonitrile, reference compound]	–	Emax (human α4β2α5 AChRs; Maximum efficacy relative to NS9283): 1; agonist activity at α4β2 (human α4β2 AChRs; without orthosteric agonist): no agonist activity; activity against α3β2α5 (human α3β2α5 AChRs): no activity; activity against α3β2 (human α3β2 AChRs): no activity; activity against α3β4 (human α3β4 AChRs): no activity; activity against α3β4α5 (human α3β4α5 AChRs): no activity
N#Cc1cccc(-c2nc(-c3ccccc3)no2)c1 [Compound 1b]	< 50	–
N#Cc1cccc(-c2nc(-c3ccccn3)no2)c1 [Compound 1c]	< 50	–
N#Cc1cccc(-c2nc(-c3ccncc3)no2)c1 [Compound 1d]	< 50	–
C[n+]1cccc(-c2noc(-c3cccc(C#N)c3)n2)c1 [Compound 1e]	< 50	–
c1ccc(-c2nc(-c3cccnc3)no2)cc1 [Compound 4a]	< 50	–
Clc1ccccc1-c1nc(-c2cccnc2)no1 [Compound 4b]	< 50	–
Clc1ccc(-c2nc(-c3cccnc3)no2)cc1 [Compound 4c]	< 50	–
Fc1cccc(-c2nc(-c3cccnc3)no2)c1 [Compound 4d]	< 50	–
Fc1cccc(-c2nc(-c3cccnc3)no2)c1F [Compound 4e]	< 50	–
O=[N+]([O-])c1ccccc1-c1nc(-c2cccnc2)no1 [Compound 4g]	< 50	–
FC(F)(F)c1cccc(-c2nc(-c3cccnc3)no2)c1 [Compound 4j]	< 50	–
FC(F)(F)Oc1cccc(-c2nc(-c3cccnc3)no2)c1 [Compound 4k]	< 50	–
COc1cccc(-c2nc(-c3cccnc3)no2)c1 [Compound 4l]	< 50	–
N#Cc1cccc(-n2ccc(-c3cccnc3)n2)c1 [Compound 5a]	< 50	–
N#Cc1cccc(-n2cc(-c3cccnc3)cn2)c1 [Compound 5b]	< 50	–
N#Cc1cccc(-c2ccn(-c3cccnc3)n2)c1 [Compound 5c]	< 50	–
N#Cc1cccc(-c2cn(-c3cccnc3)cn2)c1 [Compound 5d]	< 50	–
N#Cc1cccc(-n2cnc(-c3cccnc3)c2)c1 [Compound 5e]	< 50	–

SMILES	activation at 1 µM (human α4β2α5 AChRs) [%]	further results
N#Cc1cccc(-c2ncn(-c3cccnc3)n2)c1 [Compound 5f]	< 50	–
N#Cc1cccc(-n2cc(-c3cccnc3)nn2)c1 [Compound 5j]	< 50	–
N#Cc1cccc(-n2nnc(-c3cccnc3)n2)c1 [Compound 5k, 3-(5-(pyridin-3-yl)-2H-tetrazol-2-yl)benzonitrile]	–	PAM potency on α4β2 (in words) (human α4β2 AChRs; compared with α4β2α5): equally potent; activity against α3β2α5 (human α3β2α5 AChRs): no activity; activity against α3β2 (human α3β2 AChRs): no activity; clearance (in words) (Pharmacokinetics in mice; mice): moderate clearance; oral exposure (in words) (Pharmacokinetics in mice; mice): very good oral exposure; clearance (Pharmacokinetics in mice; mouse, in vivo, intravenous, 1 mg/kg): 46 mL/min/kg; activity against α3β4 (human α3β4 AChRs): no activity; activity against α3β4α5 (human α3β4α5 AChRs): no activity
C[n+]1cccc(-c2nnn(-c3cccc(C#N)c3)n2)c1 [Compound 11a]	< 50	–
N#Cc1cccc(-n2nnc(-c3ccccc3)n2)c1 [Compound 11b]	< 50	–
N#Cc1cccc(-n2nnc(-c3ccncc3)n2)c1 [Compound 11c]	< 50	–
N#Cc1cccc(-n2nnc(-c3ccccn3)n2)c1 [Compound 11d]	< 50	–
N#Cc1cccc(-n2nnc(-c3ccc(Cl)nc3)n2)c1 [Compound 11e]	< 50	–
N#Cc1cccc(-n2nnc(-c3cccnc3Cl)n2)c1 [Compound 11f]	< 50	–
N#Cc1cccc(-n2nnc(-c3cncc(Cl)c3)n2)c1 [Compound 11g]	< 50	–
N#Cc1cccc(-n2nnc(-c3cnccc3Cl)n2)c1 [Compound 11h]	< 50	–
Fc1ccc(-n2nnc(-c3cccnc3)n2)c(F)c1 [Compound 12a]	< 50	–
COc1ccc(OC)c(-n2nnc(-c3cccnc3)n2)c1 [Compound 12b]	< 50	–
Clc1cc(Cl)cc(-n2nnc(-c3cccnc3)n2)c1 [Compound 12c]	< 50	–
COc1cc(OC)cc(-n2nnc(-c3cccnc3)n2)c1 [Compound 12d]	< 50	–
NC(=O)c1cccc(-n2nnc(-c3cccnc3)n2)c1 [Compound 12e]	< 50	–
Cc1ccc(-n2nnc(-c3cccnc3)n2)cc1C#N [Compound 12g]	< 50	–
Clc1ccccc1-n1nnc(-c2cccnc2)n1 [Compound 12i]	< 50	–
Brc1cccc(-n2nnc(-c3cccnc3)n2)c1 [Compound 12j]	< 50	–
